Here are results for two molecules from ChEMBL document CHEMBL3352043, “Discovery of small-molecule inhibitors selectively targeting the DNA-binding domain of the human androgen receptor” (J Med Chem, 2014).

Data set [1] deals with T1, Progesterone receptor (Homo sapiens) (UniProt P06401).
T1 sequence (whole entry): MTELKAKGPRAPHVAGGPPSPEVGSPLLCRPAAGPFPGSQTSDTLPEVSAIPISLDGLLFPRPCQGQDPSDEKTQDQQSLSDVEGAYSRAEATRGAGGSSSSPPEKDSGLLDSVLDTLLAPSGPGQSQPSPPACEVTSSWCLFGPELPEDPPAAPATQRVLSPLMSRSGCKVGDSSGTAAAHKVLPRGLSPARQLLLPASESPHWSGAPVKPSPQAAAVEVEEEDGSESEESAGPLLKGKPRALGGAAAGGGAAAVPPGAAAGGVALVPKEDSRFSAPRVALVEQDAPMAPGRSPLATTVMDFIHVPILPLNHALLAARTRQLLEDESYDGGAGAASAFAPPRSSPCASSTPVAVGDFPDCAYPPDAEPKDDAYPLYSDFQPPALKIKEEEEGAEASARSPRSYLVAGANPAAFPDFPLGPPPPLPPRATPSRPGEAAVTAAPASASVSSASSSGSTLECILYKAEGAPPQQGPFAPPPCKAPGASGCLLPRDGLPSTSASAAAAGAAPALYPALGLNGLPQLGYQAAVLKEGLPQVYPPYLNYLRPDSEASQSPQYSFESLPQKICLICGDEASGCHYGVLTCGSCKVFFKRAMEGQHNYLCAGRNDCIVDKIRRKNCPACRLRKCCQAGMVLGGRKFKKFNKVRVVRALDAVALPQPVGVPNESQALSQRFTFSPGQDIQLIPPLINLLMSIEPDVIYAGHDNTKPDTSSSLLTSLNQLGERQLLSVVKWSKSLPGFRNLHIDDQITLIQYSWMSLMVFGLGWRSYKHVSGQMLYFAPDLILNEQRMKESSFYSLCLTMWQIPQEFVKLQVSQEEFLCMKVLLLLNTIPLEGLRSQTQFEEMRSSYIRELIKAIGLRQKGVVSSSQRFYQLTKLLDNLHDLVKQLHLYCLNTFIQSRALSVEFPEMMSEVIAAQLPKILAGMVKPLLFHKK
In words: Inhibition of progesterone receptor (unknown origin) transcriptional activity at […]. A digest of the protocol:
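PC3 cells were starved 5 days in RPMI 1640 with 5% charcoal-stripped serum. They were cotransfected with GR or PR plasmid plus 50 ng ARR3tk-luciferase, and 48 h later treated with compound for 24 h. Stimulation was 1 nM dexamethasone (GR) or progesterone (PR). Luciferase luminescence was read from cell lysates.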

A further data set deals with MR49F. Nature of the data set: Growth inhibition of enzalutamide-resistant human MR49F cells after 3 days by MTS assay. Format: functional, cell-based. The essentials:
(§1)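 LNCaP and MR49F cells were seeded at 3000 cells/well in RPMI 1640 with 5% charcoal-stripped serum. They were treated with 0.1 nM R1881 plus compound (0−25 μM) for 4 days; the figure legend gives 3 days. Readout was MTS tetrazolium absorbance. Growth was normalized as (sample − vehicle)/(0.1 nM R1881 − vehicle) × 100.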

Data set [2] in a line: Stability of the compound in RPMI plus 5% charcoal stripped serum media after 1 hr by MS analysis. It is filed as physicochemical.
The next data set concerns LNCaP. Nature of the data set: Growth inhibition of AR-dependent human LNCAP cells after 3 days by MTS assay. It is filed as functional, cell-based. The essentials:
as §1

Data set [3] in a line: Growth inhibition of AR-negative human PC3 cells after 3 days by MTS assay. It is filed as cell-based. Conditions: pc-3, 72 h.

Active and inactive are the calls of the source. The calls are words filed in the database; no cut-off is given here.

On to `Brc1ncn(-c2csc(N3CCOCC3)n2)c1Br`, for which, in data set [1], the inhibition entry is “inactive”. Moreover, the “growth inhibition (GI)” value in the data set with MR49F was “Active”. In addition, in data set [2], the Stability result is on record as “Stable”. Further, the “growth inhibition (GI)” value in the data set on LNCaP is “Dose-dependent effect”. In data set [3], the Activity entry is given as “Non-toxic”.
For the molecule `c1ccc(-c2csc(N3CCOCC3)n2)cc1`, the inhibition result in data set [1] is “inactive”.
